ChEMBL document CHEMBL1240480, “Design, synthesis and biological evaluation of L-dopa amide derivatives as potential prodrugs for the treatment of Parkinson's disease” (Eur J Med Chem, 2010)
Values belong to the compound of their own block, whether it stands above or below them.

Experiments:
[1] = system: Rattus norvegicus; test: Antiparkinsonian activity in 6-hydroxydopamine lesioned Wistar rat assessed as number of rotation per 10 mins at 20.1 mg/kg, ip; format: functional; details: route intraperitoneal
How it was run: (§1)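 Rotometer assay in unilaterally 6-OHDA-lesioned male Wistar rats (apomorphine-confirmed, >6 turns/min). Benserazide 10 mg/kg was given, followed by compound at 63.4 µmol/kg ip or po in saline (n=4–8 per treatment). Rotations were recorded per 10 min for 240 min. Peak (maximum) rotations per 10 min were taken and expressed relative to L-dopa.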

[2] = system: Rattus norvegicus; test: Antiparkinsonian activity in 6-hydroxydopamine lesioned Wistar rat assessed as number of rotation per 10 mins at 20.1 mg/kg, po; format: functional; how it was run: as §1
[3] = system: Rattus norvegicus; test: Antiparkinsonian activity in 6-hydroxydopamine lesioned Wistar rat assessed as area under curve measured as number of rotation per 10 mins at 20.1 mg/kg, po; format: functional
How it was run: (§2)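 Male Wistar rats were given desipramine (25 mg/kg ip) and then a unilateral 6-OHDA injection (8 µg free base) into the left medial forebrain bundle. Lesions were confirmed ≥2 weeks later by apomorphine (0.5 mg/kg sc), accepting rats with >6 turns/min. Rats (n=4–8) received benserazide 10 mg/kg and 30 min basal recording, then drug at 63.4 µmol/kg ip or po in saline. Contraversive rotations were counted per 10 min over 240 min. AUC was calculated and expressed as % of the L-dopa effect.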

[4] = system: Rattus norvegicus; test: Antiparkinsonian activity in 6-hydroxydopamine lesioned Wistar rat assessed as area under curve measured as number of rotation per 10 mins at 20.1 mg/kg, ip; format: functional; details: route intraperitoneal; how it was run: as §2
[5] = system: Rattus norvegicus; test: Antiparkinsonian activity in 6-hydroxydopamine lesioned Wistar rat assessed as duration of rotation per 10 mins at 20.1 mg/kg, po; format: functional
How it was run: (§3)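 The 6-OHDA-lesioned male Wistar rats were apomorphine-screened (>6 turns/min) and given benserazide 10 mg/kg, then a saline-vehicle dose of 63.4 µmol/kg ip or po (n=4–8). Rotations were counted per 10 min for 4 h. Duration of activity was the time turning >10 turns per 10 min, expressed as % of the L-dopa effect.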

[6] = system: Rattus norvegicus; test: Antiparkinsonian activity in 6-hydroxydopamine lesioned Wistar rat assessed as duration of rotation per 10 mins at 20.1 mg/kg, ip; format: functional; details: route intraperitoneal; how it was run: as §3
[7] = system: Rattus norvegicus; test: Cmax in Wistar rat at 20.1 mg/kg, po assessed as L-dopa level; format: ADME, organism-based; design: dose 20.1 mg/kg, route oral; details: in vivo
How it was run: (§4)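 Naïve male Wistar rats (250–500 g), fasted overnight, dosed orally in 0.9% saline with benserazide (10 mg/kg) at dose equivalent to 12.5 mg/kg L-dopa. Heparinised tail-vein blood at various times; plasma extracted with 20% TFA in 10 mM metabisulphite with warfarin internal standard; L-dopa quantified by LC-MS/MS (positive ESI) against plasma standard curve 0.39–50 µM.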

[8] = system: Rattus norvegicus; test: Apparent half life in Wistar rat at 20.1 mg/kg, po assessed as L-dopa level; format: ADME, organism-based; design: dose 20.1 mg/kg, route oral; details: in vivo; how it was run: as §4
[9] = system: Rattus norvegicus; test: AUC (0 to 4 hrs) in Wistar rat at 20.1 mg/kg, po assessed as L-dopa level; format: ADME, organism-based, Plasma; design: time < 4 hr, dose 20.1 mg/kg, route oral; details: in vivo
How it was run: (§5)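 Naïve male Wistar rats (250–500 g), fasted overnight, dosed with compound in 0.9% saline together with benserazide (10 mg/kg), at a dose molar-equivalent to 12.5 mg/kg L-dopa. Heparinised tail-vein blood was sampled at intervals and the plasma stored at −80 °C. L-dopa was extracted with 20% TFA/10 mM metabisulphite plus warfarin internal standard and quantified by LC-MS/MS (positive ESI) against plasma standard curves.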

[10] = system: Rattus norvegicus; test: Antiparkinsonian activity in 6-hydroxydopamine lesioned Wistar rat assessed as duration of rotation per 10 mins at 12.5 mg/kg, ip; format: functional; details: route intraperitoneal; how it was run: as §3
[11] = system: Rattus norvegicus; test: Antiparkinsonian activity in 6-hydroxydopamine lesioned Wistar rat assessed as duration of rotation per 10 mins at 12.5 mg/kg, po; format: functional; how it was run: as §3
[12] = system: Rattus norvegicus; test: Antiparkinsonian activity in 6-hydroxydopamine lesioned Wistar rat assessed as number of rotation per 10 mins at 12.5 mg/kg, ip; format: functional; details: route intraperitoneal; how it was run: as §1
[13] = system: Rattus norvegicus; test: Antiparkinsonian activity in 6-hydroxydopamine lesioned Wistar rat assessed as number of rotation per 10 mins at 12.5 mg/kg, po; format: functional; how it was run: as §1
[14] = system: Rattus norvegicus; test: Antiparkinsonian activity in 6-hydroxydopamine lesioned Wistar rat assessed as area under curve measured as number of rotation per 10 mins at 12.5 mg/kg, po; format: functional; how it was run: as §2
[15] = system: Rattus norvegicus; test: Antiparkinsonian activity in 6-hydroxydopamine lesioned Wistar rat assessed as area under curve measured as number of rotation per 10 mins at 12.5 mg/kg, ip; format: functional; details: route intraperitoneal; how it was run: as §2
[16] = system: Rattus norvegicus; test: Antiparkinsonian activity in 6-hydroxydopamine lesioned Wistar rat assessed as duration of rotation per 10 mins at 14.74 mg/kg, ip; format: functional; details: route intraperitoneal; how it was run: as §3
[17] = system: Rattus norvegicus; test: Antiparkinsonian activity in 6-hydroxydopamine lesioned Wistar rat assessed as duration of rotation per 10 mins at 14.74 mg/kg, po; format: functional; how it was run: as §3
[18] = system: Rattus norvegicus; test: Antiparkinsonian activity in 6-hydroxydopamine lesioned Wistar rat assessed as number of rotation per 10 mins at 14.74 mg/kg, ip; format: functional; details: route intraperitoneal; how it was run: as §1
[19] = system: Rattus norvegicus; test: Antiparkinsonian activity in 6-hydroxydopamine lesioned Wistar rat assessed as number of rotation per 10 mins at 14.74 mg/kg, po; format: functional; how it was run: as §1
[20] = system: Rattus norvegicus; test: Antiparkinsonian activity in 6-hydroxydopamine lesioned Wistar rat assessed as area under curve measured as number of rotation per 10 mins at 14.74 mg/kg, po; format: functional; how it was run: as §2
[21] = system: Rattus norvegicus; test: Antiparkinsonian activity in 6-hydroxydopamine lesioned Wistar rat assessed as area under curve measured as number of rotation per 10 mins at 14.74 mg/kg, ip; format: functional; details: route intraperitoneal; how it was run: as §2
[22] = system: Rattus norvegicus; test: Cmax in Wistar rat at 14.8 mg/kg, po assessed as L-dopa level; format: ADME, organism-based; design: dose 14.8 mg/kg, route oral; details: in vivo; how it was run: as §4
[23] = system: Rattus norvegicus; test: Apparent half life in Wistar rat at 14.8 mg/kg, po assessed as L-dopa level; format: ADME, organism-based; design: dose 14.8 mg/kg, route oral; details: in vivo; how it was run: as §4
[24] = system: Rattus norvegicus; test: AUC (0 to 4 hrs) in Wistar rat at 14.8 mg/kg, po assessed as L-dopa level; format: ADME, organism-based, Plasma; design: time < 4 hr, dose 14.8 mg/kg, route oral; details: in vivo; how it was run: as §5
[25] = system: Rattus norvegicus; test: Antiparkinsonian activity in 6-hydroxydopamine lesioned Wistar rat assessed as number of rotation per 10 mins at 16.53 mg/kg, ip; format: functional; details: route intraperitoneal; how it was run: as §1
[26] = system: Rattus norvegicus; test: Antiparkinsonian activity in 6-hydroxydopamine lesioned Wistar rat assessed as number of rotation per 10 mins at 16.53 mg/kg, po; format: functional; how it was run: as §1
[27] = system: Rattus norvegicus; test: Antiparkinsonian activity in 6-hydroxydopamine lesioned Wistar rat assessed as area under curve measured as number of rotation per 10 mins at 16.53 mg/kg, po; format: functional; how it was run: as §2
[28] = system: Rattus norvegicus; test: Antiparkinsonian activity in 6-hydroxydopamine lesioned Wistar rat assessed as area under curve measured as number of rotation per 10 mins at 16.53 mg/kg, ip; format: functional; details: route intraperitoneal; how it was run: as §2
[29] = system: Rattus norvegicus; test: Antiparkinsonian activity in 6-hydroxydopamine lesioned Wistar rat assessed as duration of rotation per 10 mins at 16.53 mg/kg, po; format: functional; how it was run: as §3
[30] = system: Rattus norvegicus; test: Antiparkinsonian activity in 6-hydroxydopamine lesioned Wistar rat assessed as duration of rotation per 10 mins at 16.53 mg/kg, ip; format: functional; details: route intraperitoneal; how it was run: as §3
[31] = system: Rattus norvegicus; test: Antiparkinsonian activity in 6-hydroxydopamine lesioned Wistar rat assessed as number of rotation per 10 mins at 20.97 mg/kg, po; format: functional; how it was run: as §1
[32] = system: Rattus norvegicus; test: Antiparkinsonian activity in 6-hydroxydopamine lesioned Wistar rat assessed as area under curve measured as number of rotation per 10 mins at 20.97 mg/kg, po; format: functional; how it was run: as §2
[33] = system: Rattus norvegicus; test: Antiparkinsonian activity in 6-hydroxydopamine lesioned Wistar rat assessed as duration of rotation per 10 mins at 20.97 mg/kg, po; format: functional; how it was run: as §3
[34] = system: Rattus norvegicus; test: Cmax in Wistar rat at 25.4 mg/kg, po assessed as L-dopa level; format: ADME, organism-based; design: dose 25.4 mg/kg, route oral; details: in vivo; how it was run: as §4
[35] = system: Rattus norvegicus; test: Apparent half life in Wistar rat at 25.4 mg/kg, po assessed as L-dopa level; format: ADME, organism-based; design: dose 25.4 mg/kg, route oral; details: in vivo; how it was run: as §4
[36] = system: Rattus norvegicus; test: AUC (0 to 4 hrs) in Wistar rat at 25.4 mg/kg, po assessed as L-dopa level; format: ADME, organism-based, Plasma; design: time < 4 hr, dose 25.4 mg/kg, route oral; details: in vivo; how it was run: as §5
[37] = system: Rattus norvegicus; test: Antiparkinsonian activity in 6-hydroxydopamine lesioned Wistar rat assessed as number of rotation per 10 mins at 22.75 mg/kg, po; format: functional
[38] = system: Rattus norvegicus; test: Antiparkinsonian activity in 6-hydroxydopamine lesioned Wistar rat assessed as area under curve measured as number of rotation per 10 mins at 22.75 mg/kg, po; format: functional; how it was run: as §2
[39] = system: Rattus norvegicus; test: Antiparkinsonian activity in 6-hydroxydopamine lesioned Wistar rat assessed as duration of rotation per 10 mins at 22.75 mg/kg, po; format: functional; how it was run: as §3

Cmax [7]: 1746 ng/mL
t1/2 [8]: 1.62 h
AUC [9]: 245 µg·min/mL
SMILES: CC(=O)Oc1ccc(C[C@H](N)C(N)=O)cc1OC(C)=O.Cl
Activity [1]: 69
Activity [2]: 107
Activity [3]: 1085
Activity [4]: 838
Time [5]: 147 min
Time [6]: 140 min

SMILES: N[C@@H](Cc1ccc(O)c(O)c1)C(=O)O [LEVODOPA]
Time [10]: 160 min
Time [11]: 119 min
Activity [12]: 104
Activity [13]: 71
Activity [14]: 522
Activity [15]: 1021

Cmax [22]: 2203 ng/mL
t1/2 [23]: 0.867 h
AUC [24]: 256 µg·min/mL
SMILES: Cl.NC(=O)[C@@H](N)Cc1ccc(O)c(O)c1
Time [16]: 155 min
Time [17]: 103 min
Activity [18]: 144
Activity [19]: 105
Activity [20]: 612
Activity [21]: 1186

SMILES: CCNC(=O)[C@@H](N)Cc1ccc(O)c(O)c1.Cl
Activity [25]: 40
Activity [26]: 39
Activity [27]: 324
Activity [28]: 117
Time [29]: 39 min
Time [30]: 18 min

SMILES: CNC(=O)[C@@H](N)Cc1ccc(OC(C)=O)c(OC(C)=O)c1.Cl
Activity [31]: 1
Activity [32]: 26
Time [33]: 0 min

Cmax [34]: 860 ng/mL
t1/2 [35]: 1.3 h
AUC [36]: 98 µg·min/mL
SMILES: CC(C)CC(=O)Oc1ccc(C[C@H](N)C(N)=O)cc1OC(=O)CC(C)C.Cl

SMILES: CC(=O)Oc1ccc(C[C@H](N)C(=O)NC(C)C)cc1OC(C)=O.Cl
Activity [37]: 2
Activity [38]: 26
Time [39]: 0 min
